Measurements collected from several papers.
Lines come from different studies, so protocols differ.
MET: Hepatocyte growth factor receptor (MET, Homo sapiens, UniProt P08581)

CNC(=O)c1cc2c(Oc3ccc(NC(=O)C4(C(=O)Nc5ccc(F)cc5)CC4)cc3)ccnc2cc1OC — inhibition (Hepatocyte growth factor receptor (MET, Homo sapiens, UniProt P08581, D1228H); enzyme activity, inhibitor, radiometric; 1 µM): 103%
COc1cc(-c2cn(C3CCc4c(F)cccc4N(CC(F)(F)F)C3=O)nn2)ccc1-n1cnc(C)c1 (stereo not drawn) — remaining binding (MET; cell-free assay, competition with immobilised ligand; 1 µM): 100%
Cc1cnc(NC2CCOCC2)nc1-n1cnc(C(=O)NC(CN)c2cc(F)cc(Cl)c2)c1 (stereo not drawn) — remaining activity (Hepatocyte growth factor receptor (MET, Homo sapiens, UniProt P08581, Y1230D); enzyme activity, inhibitor, radiometric; 1 µM): 97%
Cc1ccc(NC(=O)c2ccc(C)c(C(F)(F)F)c2)cc1C#Cc1nn(C2CCC(O)CC2)c2ncnc(N)c12 (stereo not drawn) — remaining signal (Hepatocyte growth factor receptor (MET, Homo sapiens, UniProt P08581, D1228N); cell-free assay; 10 µM): 103%
COc1cc(-c2cn(C3CCc4ccccc4N(CC(F)(F)F)C3=O)nn2)ccc1-n1ccc(C)n1 (stereo not drawn) — remaining binding (Hepatocyte growth factor receptor (MET, Homo sapiens, UniProt P08581, Y1235D); cell-free assay, competition with immobilised ligand; 1 µM): 93%
Nc1ncnc2occ(-c3ccc(NC(=O)Nc4cc(C(F)(F)F)ccc4F)cc3)c12 — remaining signal (MET; cell-free assay; 20 µM): 8.8%
N[C@H]1CCN(c2nccc(-c3cnn4ncccc34)n2)C1 — remaining binding (Hepatocyte growth factor receptor (MET, Homo sapiens, UniProt P08581, M1250T); binding; 1 µM): 100%
COCCOc1nc(-c2ccc(Cl)nc2)nc2c1CN(C(=O)c1ncn3ccccc13)CC2 — remaining binding (MET; cell-free assay, competition with immobilised ligand; 0.1 µM): 100%
Cc1cc(NC(=O)c2cccc3cc(-c4cccc5[nH]nc(N)c45)ccc23)ccc1F — activity vs control (Hepatocyte growth factor receptor (MET, Homo sapiens, UniProt P08581, Y1230C); enzyme activity, inhibitor; 0.1 µM): 92%
